Results as given in PubChem BioAssay AID488972 (Southern Research Specialized Biocontainment Screening …, 2010).
Active and inactive are the calls of the source.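 The calls were made as follows: active = compounds blocking at least half of the virus-caused cell damage; inactive = the rest.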

System: HEp-2 RSV Long CPE, luminescence viability
Experiment: antiviral activity against RSV Long strain – cell-based, HEp-2, luminescence viability, purified and synthesized compounds, dose response (AID 488972)
How it was run: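 Assay system: RSV Long-infected HEp-2 cells. Times: six-day compound and virus exposure at 37 °C. Detection: luminescence-based measurement of viral cytopathic effect. Repeats: triplicate wells per dose.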

SMILES | IC50
Cc1ccc(NC(=O)CNS(=O)(=O)c2cccc3cccnc23)c(C)c1 | > 50 µM (inactive)
O=C(Nc1ccc(C(F)(F)F)cc1[N+](=O)[O-])O[C@H]1[C@H](Cc2ccccc2)NS(=O)(=O)[C@H]2C[C@@H]3C=C[C@]12O3 | > 50 µM (inactive)
Cc1ccc(NC(=O)C2CCCN2Cc2cccc3cccnc23)c(C)c1 (stereo unspecified) | > 50 µM (inactive)
Cc1ccc(NC(=O)C2CCCN2C(=O)c2ccccc2)c(C)c1 (stereo unspecified) | > 50 µM (inactive)
Cc1ccc(NC(=O)[C@H]2CCCN2S(=O)(=O)c2cccc3cccnc23)c(C)c1 | > 50 µM (inactive)
Cc1csc(NC(=O)c2cccnc2)n1 | > 50 µM (inactive)
CSc1ncccc1C(=O)Nc1nc(C(C)(C)C)cs1 | 16.2 µM
CSc1ncccc1C(=O)Nc1nc(C)cs1 | > 50 µM (inactive)
Cc1ccc(NC(=O)C2CCCN2Cc2ccccc2)c(C)c1 (stereo unspecified) | > 50 µM (inactive)
Cc1ccc(NC(=O)C2CCCN2S(=O)(=O)c2cccc3cnccc23)c(C)c1 (stereo unspecified) | > 50 µM (inactive)
Cc1ccc(NC(=O)C2CCCN2S(C)(=O)=O)c(C)c1 (stereo unspecified) | > 50 µM (inactive)
Cc1ccc(NC(=O)C2CCCN2C(=O)c2cccc3cccnc23)c(C)c1 (stereo unspecified) | > 50 µM (inactive)
Cc1ccc(NC(=O)CN(C)S(=O)(=O)c2cccc3cccnc23)c(C)c1 | > 50 µM (inactive)
Cc1ccc(NC(=O)[C@@H]2CCCN2S(=O)(=O)c2cccc3cccnc23)c(C)c1 | 7.81 µM
Cc1ccc(NC(=O)C2CCCN2S(=O)(=O)c2cccc3cc(C)cnc23)c(C)c1 (stereo unspecified) | > 50 µM (inactive)
Cc1ccc(NC(=O)C2CCCN2S(=O)(=O)c2ccc3ncccc3c2)c(C)c1 (stereo unspecified) | > 50 µM (inactive)
Cc1ccc(NC(=O)C2CCCN2S(=O)(=O)c2cccc3cccnc23)c(C)c1 (stereo unspecified) | 13.2 µM
Cc1ccc(NC(=O)C(C)NS(=O)(=O)c2cccc3cccnc23)c(C)c1 (stereo unspecified) | > 50 µM (inactive)
Cc1ccc(NC(=O)C2CCCN2S(=O)(=O)c2ccccc2)c(C)c1 (stereo unspecified) | > 50 µM (inactive)
Cc1ccc(NC(=O)C2CCCN2S(=O)(=O)c2cccc3ccccc23)c(C)c1 (stereo unspecified) | > 50 µM (inactive)
CC(C)(C)c1csc(NC(=O)c2cccnc2)n1 | > 50 µM (inactive)
